Reference: ChEMBL document CHEMBL5724801, “EUbOPEN Chemogenomics Library - Multiplex” (2024)
Several values for one entry are separate records, joined by “and”; a condition that tells them apart may be missing. Equal values may be shown once.

Tested on: Fibroblast
Experiment: Multiplex assay against human fibroblast
Type: toxicity, cell-based
Procedure, shortened: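 Cells stained live at seeding with Hoechst33342, BioTracker Green Microtubule Cytoskeleton Dye, MitoTracker Red and Annexin V Alexa Fluor 680 were imaged on a CQ1 microscope at 37°C and 5% CO2 after compound addition. Their classification by CellPathfinder machine-learning gating ran from Hoechst high-intensity objects versus normal cells, to healthy, pyknosed or fragmented nuclei among normal cells, to mitotic or apoptotic among pyknosed cells. Tubulin, mitochondrial-mass and membrane-permeability phenotypes are per cents of healthy-nucleus cells.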

[1] = 12 h, 1 µM, compound concentration 1 uM
[2] = 12 h, 10 µM, compound concentration 10 uM
[3] = 24 h, 1 µM, compound concentration 1 uM
[4] = 24 h, 10 µM, compound concentration 10 uM
[5] = 48 h, 1 µM, compound concentration 1 uM
[6] = 48 h, 10 µM, compound concentration 10 uM

C=C(C)[C@H]1CN[C@H](C(=O)O)[C@H]1CC(=O)O [KAINIC ACID]
Population Fragmented Nuclei (%) [1]: 7.74% and 5.42%
Population Healthy Nuclei (%) [1]: 70.97% and 80.83%
Population Hoechst High Intensity Objects (%) [1]: 0%
Population Membrane Permeable-Phenotype (%) [1]: 7.27% and 2.58%
Population Mitochondria Different-Phenotype (%) [1]: 7.27% and 10.31%
Population Mitotic Cells (%) [1]: 93.94% and 72.73%
Population Normal (%) [1]: 100%
Population Pyknosed Nuclei (%) [1]: 21.29% and 13.75%
Population Tubulin-Different-Phenotype (%) [1]: 10% and 19.07%
Total Cell Count [1]: 155 and 240
Population Apoptotic (%) [2]: 8.57% and 22.92%
Population Fragmented Nuclei (%) [2]: 7.35% and 3.47%
Population Healthy Nuclei (%) [2]: 75.49% and 77.99%
Population Hoechst High Intensity Objects (%) [2]: 0%
Population Membrane Permeable-Phenotype (%) [2]: 5.19% and 2.97%
Population Mitochondria Different-Phenotype (%) [2]: 6.49% and 10.89%
Population Mitotic Cells (%) [2]: 91.43% and 77.08%
Population Normal (%) [2]: 100%
Population Pyknosed Nuclei (%) [2]: 17.16% and 18.53%
Population Tubulin-Different-Phenotype (%) [2]: 11.04% and 20.3%
Total Cell Count [2]: 204 and 259
Population Apoptotic (%) [3]: 13.51% and 31.58%
Population Fragmented Nuclei (%) [3]: 7.78% and 7.44%
Population Healthy Nuclei (%) [3]: 71.67% and 84.71%
Population Hoechst High Intensity Objects (%) [3]: 0%
Population Membrane Permeable-Phenotype (%) [3]: 3.88% and 1.46%
Population Mitochondria Different-Phenotype (%) [3]: 0.78% and 5.37%
Population Mitotic Cells (%) [3]: 86.49% and 68.42%
Population Normal (%) [3]: 100%
Population Pyknosed Nuclei (%) [3]: 20.56% and 7.85%
Total Cell Count [3]: 180 and 242
Population Apoptotic (%) [4]: 5.41% and 14.29%
Population Fragmented Nuclei (%) [4]: 8.53% and 4.49%
Population Healthy Nuclei (%) [4]: 73.93% and 85.02%
Population Hoechst High Intensity Objects (%) [4]: 0%
Population Membrane Permeable-Phenotype (%) [4]: 8.33% and 2.64%
Population Mitochondria Different-Phenotype (%) [4]: 4.49% and 3.52%
Population Mitotic Cells (%) [4]: 94.59% and 85.71%
Population Normal (%) [4]: 100%
Population Pyknosed Nuclei (%) [4]: 17.54% and 10.49%
Population Tubulin-Different-Phenotype (%) [4]: 17.31% and 18.5%
Total Cell Count [4]: 211 and 267
Population Apoptotic (%) [5]: 0% and 25%
Population Fragmented Nuclei (%) [5]: 7.94% and 4.31%
Population Healthy Nuclei (%) [5]: 88.89% and 87.84%
Population Hoechst High Intensity Objects (%) [5]: 0%
Population Membrane Permeable-Phenotype (%) [5]: 0.6% and 1.34%
Population Mitochondria Different-Phenotype (%) [5]: 15.48% and 5.36%
Population Mitotic Cells (%) [5]: 100% and 75%
Population Normal (%) [5]: 100%
Population Pyknosed Nuclei (%) [5]: 3.17% and 7.84%
Total Cell Count [5]: 189 and 255
Population Apoptotic (%) [6]: 36.36% and 23.53%
Population Fragmented Nuclei (%) [6]: 9.7% and 6.92%
Population Healthy Nuclei (%) [6]: 85.65% and 86.54%
Population Hoechst High Intensity Objects (%) [6]: 0%
Population Membrane Permeable-Phenotype (%) [6]: 2.96% and 2.22%
Population Mitotic Cells (%) [6]: 63.64% and 76.47%
Population Normal (%) [6]: 100%
Population Pyknosed Nuclei (%) [6]: 4.64% and 6.54%
Total Cell Count [6]: 237 and 260
